Experimental data reported in ChEMBL document CHEMBL1147048, “Identification of anti-prion compounds as efficient inhibitors of polyglutamine protein aggregation in a zebrafish model” (J Biol Chem, 2007).
Calls of active or inactive are those of the source. No cut-off for these calls is given here.

Legend:
[1] = Inhibition of detergent insoluble aggregation of mutant poly Q102-GFP expressed in zebrafish embryo at 50 uM by filter trap assay
In short: (§1)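 AB wild-type embryos were injected at the 1-2 cell stage with Q102-GFP mRNA. They were then kept in E3 with 1% DMSO plus compound (isoproterenol dissolved in water), with the chorion disrupted; controls received solvent alone. After 24 h at 28.5 °C, lysates were heated in 4% SDS/100 mM DTT, filtered through 0.2 µm cellulose acetate, probed with anti-GFP and quantified by densitometry. Solvent control was set to 100%; n=3-5 injections.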

Danio rerio [2] = species on record: Danio rerio; assay: Effect on suppression of abnormal morphology and death of zebrafish embryo expressing Q102-GFP; type: organism-based; conditions: in vivo
N2a = assay: Inhibition of aggregation of poly Q102-GFP in mouse N2a cells by filter trap assay; type: cell-based
[3] = Suppression of aggregation of poly Q102-GFP protein expressed in zebrafish embryo at 10 uM by filter trap assay; in short: as §1
[4] = Suppression of aggregation of poly Q102-GFP mutant expressed in zebrafish embryo by filter trap assay; in short: as §1
Danio rerio [5] = species on record: Danio rerio; assay: Suppression of inclusion formation in zebrafish embryo expressing poly Q102-GFP protein after 24 hrs at 1 uM; type: functional, organism-based

Row | SMILES | Activity (Danio rerio [2]) | Activity (N2a) | other results
1 | O=C(N/N=C/c1ccc2ccccc2c1)c1ccc(O)c(O)c1 | Not Active | Active | Activity [1]: Active
2 | COc1cc(/C=N/N=C(N)N)ccc1OCc1c(C)c(C)c(Br)c(C)c1C.Cl | Not Active | Active | 
3 | CC(C)NCC(O)c1ccc(O)c(O)c1 (centres undefined) |  |  | Activity [3]: inactive
4 | Cc1cc(O)c(C)c2sc(N)nc12 | Not Active | Active | Activity [4]: Active
5 | Nc1c(/N=N/c2ccc(-c3ccc(/N=N/c4cc(S(=O)(=O)O)c5ccccc5c4N)cc3)cc2)cc(S(=O)(=O)O)c2ccccc12 |  |  | Activity [4]: Active
6 | COc1c(C)c2c(c(O)c1C/C=C(\C)CCC(=O)O)C(=O)OC2 |  |  | Activity (Danio rerio [5]): inactive
7 | O=C(N/N=C/c1ccc2ccccc2c1)c1cccc(Cl)c1 | Not Active | Active | Activity [1]: Active
